Assay results of several laboratories.
Each line is one published result; the experiments were not run side by side. In brackets after ≈: the same amount, converted by molar mass.

COc1ccc(C=NNC(=S)Nc2cccnc2)cc1 — IC50 (Leishmania major; parasite growth, MTT; 72 h, promastigote): 1000 µM
C/C(=N\C(=O)/N=C(\C)c1c(O)c2ccccc2oc1=O)c1c(O)c2ccccc2oc1=O — MIC (Aspergillus glaucus; microbial growth, broth dilution; 48 h): 62.5 µg/mL
Cc1ccc(Nc2cnnc3cc(-c4cnc(N5CCCN(C)CC5)nc4)ccc23)cn1 — EC50 (Leishmania major; parasite growth; intracellular, amastigote): > 23 µM
CC[C@H]1OC(=O)[C@H](C)[C@@H](O[C@H]2C[C@@](C)(OC)[C@@H](O)[C@H](C)O2)[C@H](C)[C@@H](O[C@@H]2O[C@H](C)C[C@H](N(C)C)[C@H]2O)[C@](C)(O)C[C@@H](C)/C(=N\OCOCCOC)[C@H](C)[C@@H](O)[C@]1(C)O — MIC50 (Enterococcus faecalis; microbial growth; clinical isolate): > 128 µg/mL
[H]/N=C(\N/C(=N/[H])NCCCCCCNC(=N)NC(=N)Nc1ccc(Cl)cc1)Nc1ccc(Cl)cc1 — MIC (Enterococcus faecalis; microbial growth): 4 µM
COc1c(N2C[C@@H]3CCCN[C@@H]3C2)c(F)cc2c(=O)c(C(=O)O)cn(C3CC3)c12 — MIC (Enterococcus faecalis; microbial growth, agar dilution; ATCC29212): 8 µg/mL
COc1ccc(C=NNC(=S)Nc2cccnc2)cc1OC — IC50 (Leishmania major; parasite growth, MTT; 72 h, promastigote): 1080 µM
Cc1c2c(nn1C)CSCc1cc(n(C)n1)CSc1cc(c3ccccc3c1)OCCCc1c(C(=O)O)n(C)c3c-2c(Cl)ccc13 — MIC90 (Enterococcus faecalis; microbial growth, broth dilution; clinical isolate): 25 µM
CNC(=S)NN=Cc1ccc(Br)cc1 — IC50 (Leishmania major; parasite growth; J774.A1; 72 h, intracellular, amastigote): 31.8 µM
COc1ccc(Nc2cnnc3ccc(-c4ccc(N5CCN(C)CC5)cc4)cc23)nc1 — EC50 (Leishmania major; parasite growth; intracellular, amastigote): > 23 µM
CC1(C)S[C@@H]2[C@H](NC(=O)[C@H](N)c3ccccc3)C(=O)N2[C@H]1C(=O)O — MIC90 (Enterococcus faecalis; microbial growth; clinical isolate): > 128 µg/mL
CC(=O)N1CCN(c2ccc(OCC3COC(Cn4ccnc4)(c4ccc(Cl)cc4Cl)O3)cc2)CC1 (centres unmarked) — MIC (Aspergillus glaucus; microbial growth, broth dilution; 48 h): 7.8 µg/mL
CC(=O)NC[C@H]1CN(c2ccc(N3CCOCC3)c(F)c2)C(=O)O1 — MIC (Enterococcus faecalis; microbial growth, agar dilution; ATCC29212): 2 µg/mL
CNC(=S)NN=Cc1ccc([N+](=O)[O-])cc1 — IC50 (Leishmania major; parasite growth, MTT; 72 h, promastigote): 160 µM
CN1CCN(c2ncc(-c3ccc4c(Nc5ncccn5)cnnc4c3)cn2)CC1 — EC50 (Leishmania major; parasite growth; intracellular, amastigote): > 25 µM
C/C(=N\CCNCCNCC/N=C(\C)c1c(O)c2ccccc2oc1=O)c1c(O)c2ccccc2oc1=O — MIC (Aspergillus glaucus; microbial growth, broth dilution; 48 h): 125 µg/mL
Cc1ccc(Nc2cnnc3cc(-c4ccc(N5CCN(C)CC5)cc4)ccc23)cn1 — EC50 (Leishmania major; parasite growth; intracellular, amastigote): > 24 µM
S=C(NN=Cc1ccc(Br)cc1)Nc1cccnc1 — IC50 (Leishmania major; parasite growth; J774.A1; 72 h, intracellular, amastigote): 627 µM
C=C[C@]1(C)C[C@@H](OC(=O)CS[C@@H]2C[C@H]3CC[C@@H](C2)N3C)[C@]2(C)[C@H](C)CC[C@]3(CCC(=O)[C@H]32)[C@@H](C)[C@@H]1O — MIC90 (Enterococcus faecalis; microbial growth; clinical isolate): > 128 µg/mL
CC1(C)S[C@@H]2[C@H](NC(=O)[C@H](N)c3ccccc3)C(=O)N2[C@H]1C(=O)O — MIC (Enterococcus faecalis; microbial growth, broth dilution; ATCC19433; 12 h): 0.5 µg/mL
CN[C@H](CC(C)C)C(=O)N[C@H]1C(=O)N[C@@H](CC(N)=O)C(=O)N[C@H]2C(=O)N[C@H]3C(=O)N[C@H](C(=O)N[C@H](C(=O)O)c4cc(O)cc(O)c4-c4cc3ccc4O)[C@H](O)c3ccc(c(Cl)c3)Oc3cc2cc(c3O[C@@H]2O[C@H](CO)[C@@H](O)[C@H](O)[C@H]2O[C@H]2C[C@](C)(N)[C@H](O)[C@H](C)O2)Oc2ccc(cc2Cl)[C@H]1O — MIC50 (Enterococcus faecalis; microbial growth, broth dilution; clinical isolate): 2 µg/mL (≈ 1.38 µM)
CN1CCN(c2ccc(-c3ccc4c(Nc5cnccn5)cnnc4c3)cc2)CC1 — EC50 (Leishmania major; parasite growth; intracellular, amastigote): > 25 µM
CNC(=S)NN=Cc1ccc(C)cc1 — IC50 (Leishmania major; parasite growth; J774.A1; 72 h, intracellular, amastigote): 1110 µM
CCCCCCCCN=c1ccn(CCCCCCCCCCn2ccc(=NCCCCCCCC)cc2)cc1 — MIC (Enterococcus faecalis; microbial growth): 0.5 µM
COc1ccc(Nc2cnnc3ccc(-c4cnc(N5CCN(C)CC5)nc4)cc23)cc1Cl — EC50 (Leishmania major; parasite growth; intracellular, amastigote): > 22 µM
CNC(=S)NN=Cc1ccc(F)cc1 — IC50 (Leishmania major; parasite growth; J774.A1; 72 h, intracellular, amastigote): 319 µM
CN1CCN(c2ccc(-c3ccc4c(Nc5ncccn5)cnnc4c3)cc2)CC1 — EC50 (Leishmania major; parasite growth; intracellular, amastigote): > 12.6 µM
OC(Cn1cncn1)(Cn1cncn1)c1ccc(F)cc1F — MIC (Aspergillus fumigatus; microbial growth, broth dilution; AF293; 48 h): > 64 µg/mL
C/C(=N\NC(=O)/N=C(\C)c1c(O)c2ccccc2oc1=O)c1c(O)c2ccccc2oc1=O — MIC (Aspergillus glaucus; microbial growth, broth dilution; 48 h): 125 µg/mL
CNC(=S)NN=Cc1ccc(OC)c(OC)c1 — IC50 (Leishmania major; parasite growth; J774.A1; 72 h, intracellular, amastigote): 60 µM
Cc1ccc(Nc2cnnc3ccc(-c4ccc(N5CCCN(C)CC5)cc4)cc23)cn1 — EC50 (Leishmania major; parasite growth; intracellular, amastigote): > 4.7 µM
C/C(=N\C1CCCCC1/N=C(\C)c1c(O)c2ccccc2oc1=O)c1c(O)c2ccccc2oc1=O (centres unmarked) — MIC (Aspergillus glaucus; microbial growth, broth dilution; 48 h): 31.2 µg/mL
